Results as given in ChEMBL document CHEMBL1250446, “Novel targets for Huntington's disease in an mTOR-independent autophagy pathway” (Nat Chem Biol, 2008).
The source made the active and inactive calls. The calls are words filed in the database; no cut-off is given here.

Tests used:
[1] = system: PC-12; assay: Induction of autophagy in rat stable inducible PC12 cells expressing A53T alpha-synuclein and endogenously I1R assessed as increase in A53T alpha-synuclein clearance at 1 uM after 24 hrs by densitometric analysis; format: functional, cell-based
How it was run: (§1)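 Inducible PC12 A53T α-synuclein (HA) cells induced with 1 μg/ml doxycycline for 48 h. Doxycycline then removed for 24 h with compound or DMSO. Remaining protein measured by anti-HA immunoblot, densitometry relative to actin.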

[2] = system: PC-12; assay: Induction of autophagy in rat stable inducible PC12 cells assessed as increase in LC3-2 level after 24 hrs by immunoblotting analysis; format: functional, cell-based
How it was run: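 Endogenous LC3-II in PC12 cells after 24 h exposure; immunoblot densitometry relative to actin.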

[3] = system: PC-12; assay: Induction of autophagy in rat stable inducible PC12 cells expressing EGFP-HDQ74 and endogenously I1R assessed as decrease in EGFP-HDQ74 aggregation at 1 uM after 24 hrs by densitometric analysis; format: functional, cell-based
[4] = system: SK-N-MC; assay: Induction of autophagy in human SK-N-MC cells expressing A53T alpha-synuclein and endogenously I1R/alpha2 AR assessed as increase in A53T alpha-synuclein clearance at 1 uM after 24 hrs by densitometric analysis; format: functional, cell-based
[5] = system: SK-N-MC; assay: Induction of autophagy in human SK-N-MC cells expressing EGFP-HDQ74 and endogenously I1R/alpha2 AR assessed as decrease in EGFP-HDQ74 aggregation at 1 uM after 24 hrs by densitometric analysis; format: functional, cell-based
[6] = system: COS-7; assay: Induction of autophagy in african green monkey COS7 cells expressing EGFP-HDQ74 assessed as huntingtin mutant aggregation at 10 uM after 48 hrs; format: functional, cell-based; details: Chlorocebus aethiops
How it was run: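 COS-7 cells seeded at 1×10⁵/well for 24 h, then transfected with pEGFP-HDQ74 (1.5 μg/well) using LipofectAMINE for 4 h. Compound added, and cells fixed at 48 h and mounted in DAPI. About 200 EGFP-positive cells per sample were scored for presence of aggregates by a blinded observer. Triplicate, at least twice.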

[7] = system: COS-7; assay: Induction of autophagy in african green monkey COS7 cells expressing PLC-epsilon assessed as calpain activation at 2.5 uM after 30 mins by immunoblotting analysis; format: functional, cell-based; details: Chlorocebus aethiops
How it was run: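 Calpain activation in COS-7 after 30 min exposure, alongside 2.5 μM thapsigargin where applied; immunoblot of the active calpain small subunit.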

[8] = system: SK-N-MC; assay: Cytotoxicity against human SK-N-MC cells expressing EGFP-HDQ74 at 1 uM after 48 hrs; format: cell-based
[9] = system: SK-N-SH (Homo sapiens); assay: Induction of autophagy in human SK-N-SH cells expressing EGFP-HDQ74 assessed as reduction in EGFP-HDQ74 aggregation at 1 uM after 48 hrs by densitometric analysis
[10] = species: Danio rerio; assay: Protection of neurodegeneration in zebrafish Huntington's disease model expressing EGFP-tagged huntingtin exon with EGFP-HDQ71 in rod photoreceptor assessed as decrease in […] aggregation at 3 uM
[11] = species: Danio rerio; assay: Protection of neurodegeneration in zebrafish Huntington's disease model expressing EGFP-tagged huntingtin exon with EGFP-HDQ71 in rod photoreceptor assessed as loss of rhodopsin expression at 3 uM
[12] = species: Mus musculus; assay: Induction of autophagy in Atg deficient mouse […] expressing EGFP-HDQ74 at 1 uM after 48 hrs; format: functional
[13] = species: Danio rerio; assay: Protection of neurodegeneration in zebrafish Huntington's disease model expressing EGFP-tagged huntingtin exon with EGFP-HDQ71 in rod photoreceptor assessed as decrease in […] aggregation at 3 uM; format: functional, organism-based
How it was run: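 Transgenic zebrafish larvae raised in PTU to 3 d.p.f., then dark-reared 3–9 d.p.f. with drug in E3 medium (pH 7.2), refreshed daily. Fixed fish were cryosectioned at 12 μm and aggregates counted over 96 μm of the central eye. Means from 10 fish per group; ANOVA with Dunnett's test.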

[14] = species: Danio rerio; assay: Protection of neurodegeneration in zebrafish Huntington's disease model expressing EGFP-tagged huntingtin exon with EGFP-HDQ71 in rod photoreceptor assessed as induction of rhodopsin expression at 3 uM; format: functional, organism-based
How it was run: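 Zebrafish larvae dark-reared 3–9 d.p.f. with drug in E3, refreshed daily, then lysed in RIPA/DTT. Western blot with anti-rhodopsin (Zpr3, 1:1000), anti-Zpr1 and anti-EGFP antibodies; ECL detection.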

[15] = system: SK-N-MC; assay: Induction of autophagy in Atg positive human SK-N-MC cells expressing EGFP-HDQ74 at 1 uM after 48 hrs; format: functional, cell-based
[16] = system: SK-N-SH; assay: Induction of autophagy in human SK-N-SH cells expressing EGFP-HDQ74/m-calpain assessed as inhibition of EGFP-HDQ74 aggregation at 1 uM after 48 hrs; format: functional, cell-based
[17] = system: HeLa; assay: Induction of autophagy in human HeLa cells expressing EGFP-LC3 assessed as increase in LC3-2 level at 400 nM; format: functional, cell-based
[18] = system: PC-12; assay: Induction of autophagy in rat stable inducible PC12 cells expressing A53T alpha-synuclein assessed as A53T alpha-synuclein clearance at 500 uM after 24 hrs by densitometric analysis; format: functional, cell-based; how it was run: as §1
[19] = system: SK-N-SH; assay: Induction of autophagy in human SK-N-SH cells expressing EGFP-HDQ74 assessed as reduction in EGFP-HDQ74 aggregation at 500 uM after 48 hrs by densitometric analysis; format: functional, cell-based
[20] = system: SK-N-SH (Homo sapiens); assay: Induction of autophagy in human SK-N-SH cells assessed as increase in LC3-2 level at 3 uM after 24 hrs by immunoblotting analysis
[21] = system: HeLa; assay: Induction of autophagy in human HeLa cells expressing EGFP-LC3 assessed as increase in LC3-2 level at 400 nM in presence of erythro-9-(3-(2-hydroxynonyl)adenine; format: functional, cell-based
[22] = system: COS-7; assay: Induction of autophagy in african green monkey COS7 cells assessed as increase in LC-3-2 positive vesicles at 2.5 uM after 2 hrs by immunofluorescence analysis; format: functional, cell-based; details: Chlorocebus aethiops
How it was run: (§2)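 COS-7 cells treated 2 h, fixed in 4% paraformaldehyde, then immunostained with anti-LC3 and Alexa-conjugated secondary antibodies. LC3-positive vesicles imaged by confocal microscopy (63x oil lens) at room temperature.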

[23] = system: PC-12; assay: Induction of autophagy in rat stable inducible PC12 cells expressing A53T alpha-synuclein assessed as A53T alpha-synuclein clearance at 2.5 uM after 24 hrs by densitometric analysis in presence of 50 uM ALLM; format: functional, cell-based
How it was run: (§3)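 Stable inducible PC12 line: A53T α-synuclein (HA-tagged) induced with 1 μg/ml doxycycline for 48 h, then switched off by doxycycline removal for 24 h during treatment. For ALLM (50 μM), 15 min pre-treatment. Anti-HA immunoblot, densitometry relative to actin; DMSO control.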

[24] = system: COS-7; assay: Induction of autophagy in african green monkey COS7 cells expressing EGFP-Atg5 assessed as increase in Atg5 level at 10 uM after 48 hrs by immunoblotting analysis; format: functional, cell-based; details: Chlorocebus aethiops
How it was run: (§4)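 COS-7 cells co-transfected 4 h with EGFP-Atg5 plus EGFP as transfection control (3:1 ratio), then treated. Atg5 level and cleavage assessed by immunoblotting.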

[25] = system: PC-12; assay: Induction of autophagy in rat stable inducible PC12 cells expressing A53T alpha-synuclein assessed as A53T alpha-synuclein clearance at 2.5 uM after 24 hrs by densitometric analysis; format: functional, cell-based; how it was run: as §3
[26] = system: COS-7; assay: Induction of autophagy in african green monkey COS7 cells assessed as intracytosolic calcium concentration nu calpain activation assay; format: functional, cell-based; details: Chlorocebus aethiops
[27] = system: COS-7; assay: Induction of autophagy in african green monkey COS7 cells expressing EGFP-Atg5 assessed as increase in Atg5 level at 2.5 uM after 48 hrs by immunoblotting analysis; format: functional, cell-based; details: Chlorocebus aethiops; how it was run: as §4
[28] = system: COS-7; assay: Induction of autophagy in african green monkey COS7 cells assessed as increase in steady state LC-3 positive vesicles at 2.5 uM after 2 hrs by immunofluorescence analysis; format: functional, cell-based; details: Chlorocebus aethiops; how it was run: as §2
[29] = system: COS-7; assay: Induction of autophagy in african green monkey COS7 cells assessed as increase in LC-3-2 positive vesicles at 2.5 uM after 2 hrs by immunofluorescence analysis n presence of 400 nM bafilomycin A1; format: functional, cell-based; details: Chlorocebus aethiops
[30] = system: COS-7; assay: Induction of autophagy in african green monkey COS7 cells expressing EGFP-HDQ74 assessed as EGFP-HDQ74 aggregation at 2.5 uM after 48 hrs; format: functional, cell-based; details: Chlorocebus aethiops
How it was run: (§5)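 COS-7 cells transfected with EGFP-HDQ74 (1.5 μg/well) for 4 h, then exposed for the last 24 h of a 48 h post-transfection period. ALLM (50 μM) was added 15 min before thapsigargin. Cells fixed in 4% PFA with DAPI mount; ~200 EGFP-positive cells per sample scored blinded for aggregates. Triplicate, at least twice; odds ratios.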

[31] = system: COS-7; assay: Induction of autophagy in african green monkey COS7 cells expressing EGFP-HDQ74 assessed as EGFP-HDQ74 aggregation at 2.5 uM after 48 hrs in presence of 50 uM ALLM; format: functional, cell-based; details: Chlorocebus aethiops; how it was run: as §5
[32] = system: COS-7; assay: Effect on mTOR-signaling in african green monkey COS7 cells assessed as phospho-S6K at 2.5 uM by immunoblotting analysis; format: cell-based; details: Chlorocebus aethiops
How it was run: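 COS-7 cells exposed 24 h (0.2 μM rapamycin as positive control for mTOR inhibition); lysates immunoblotted for phospho-S6K, with densitometry of phospho-S6K relative to total S6K.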

[33] = system: COS-7; assay: Inhibition of Gsalpha in african green monkey COS7 cells expressing EGFP-HDQ74/m-calpain assessed as increase in LC3-2 level by autophagy induction assay; format: functional, cell-based; details: Chlorocebus aethiops
[34] = system: COS-7; assay: Induction of autophagy in african green monkey COS7 cells expressing EGFP-HDQ74/m-calpain assessed as decrease in EGFP-HDQ74 aggregation at 500 uM after 48 hrs; format: functional, cell-based; details: Chlorocebus aethiops

C1COC(NC(C2CC2)C2CC2)=N1
Activity [1]: Active | Activity [2]: Dose-dependent effect | Activity [3]: Active | Activity [4]: Active | Activity [5]: Active

CO[C@@H]1[C@@H]2OP(=O)(O)OC[C@H]2O[C@H]1n1c(Sc2ccc(Cl)cc2)nc2c(N)ncnc21
Activity [6]: inactive | Activity [7]: inactive

O=C(Nc1ncnc2c1ncn2[C@@H]1O[C@@H]2COP(=O)(O)O[C@H]2[C@H]1O)c1ccccc1
Activity [7]: Active

CCOC(=O)C1=C(C)NC(C)=C(C(=O)OC)C1c1cccc([N+](=O)[O-])c1 (stereo not drawn) [NITRENDIPINE]
Activity [8]: Non-toxic | Activity [9]: Active

CCCC(CCC)C(=O)O [VALPROIC ACID]
Activity [8]: Non-toxic | Activity [10]: Active | Activity [9]: Active | Activity [11]: inactive

Clc1cccc(Cl)c1NC1=NCCN1
Activity [12]: inactive | Activity [13]: Active | Activity [14]: Active | Activity [15]: Active | Activity [16]: inactive | Activity [10]: Active | Activity [9]: Active | Activity [11]: inactive

CN(C)C(=O)C(CCN1CCC(O)(c2ccc(Cl)cc2)CC1)(c1ccccc1)c1ccccc1 [LOPERAMIDE]
Activity [8]: Non-toxic | Activity [9]: Active

Clc1cccc(Cl)c1N=C1NCCN1 [CLONIDINE]
Activity [8]: Non-toxic

COCCOC(=O)C1=C(C)NC(C)=C(C(=O)OC(C)C)C1c1cccc([N+](=O)[O-])c1 (stereo not drawn) [NIMODIPINE]
Activity [8]: Non-toxic | Activity [9]: Active

CO/C1=C\C(C)=C\[C@@H](C)[C@@H](O)[C@@H](C)C/C(C)=C/C=C/[C@H](OC)[C@@H]([C@@H](C)[C@@H](O)[C@H](C)[C@@]2(O)C[C@@H](O)[C@H](C)[C@@H](C(C)C)O2)OC1=O
Activity [17]: Active

CCCC(=O)Nc1ncnc2c1ncn2[C@@H]1O[C@@H]2COP(=O)(O)O[C@H]2[C@H]1OC(=O)CCC
Activity [18]: inactive | Activity [19]: inactive

C=C[C@@]1(C)CC(=O)[C@]2(O)[C@@]3(C)[C@@H](O)CCC(C)(C)[C@@H]3[C@H](O)[C@H](OC(C)=O)[C@@]2(C)O1
Activity [18]: inactive | Activity [19]: inactive

CCCCc1oc2ccccc2c1C(=O)c1cc(I)c(OCCN(CC)CC)c(I)c1 [AMIODARONE]
Activity [8]: Non-toxic | Activity [9]: Active

Nc1cc(N2CCCCC2)nc(N)[n+]1[O-] [MINOXIDIL]
Activity [12]: inactive | Activity [20]: Active | Activity [15]: Active | Activity [8]: Non-toxic | Activity [9]: Active

CCCCCC[C@@H]([C@@H](C)O)n1cnc2c(N)ncnc21 (relative stereo)
Activity [21]: inactive

C/C=C(/C)C(=O)O[C@H]1C(C)=C2[C@H]([C@@H]1OC(=O)CCCCCCC)[C@@](C)(OC(C)=O)C[C@H](OC(=O)CCC)[C@@]1(O)[C@H]2OC(=O)[C@@]1(C)O
Activity [22]: Active | Activity [23]: Active | Activity [24]: Active | Activity [25]: inactive | Activity [26]: inactive | Activity [27]: Active | Activity [28]: Active | Activity [29]: inactive | Activity [30]: inactive | Activity [31]: Active | Activity [32]: inactive

O=C(Nc1cc(C(=O)Nc2ccc(S(=O)(=O)O)cc2S(=O)(=O)O)cc(C(=O)Nc2ccc(S(=O)(=O)O)cc2S(=O)(=O)O)c1)Nc1cc(C(=O)Nc2ccc(S(=O)(=O)O)cc2S(=O)(=O)O)cc(C(=O)Nc2ccc(S(=O)(=O)O)cc2S(=O)(=O)O)c1
Activity [33]: Active | Activity [34]: Active
